Activity calls are given as the source filed them. The calls are words filed in the database; no cut-off is given here.

The subject of assay [1] is HepG2. As to the kind of experiment: Antiproliferative activity against human HepG2 cells assessed as growth inhibition. The class given is functional, cell-based.
For a further assay, the system named is Hep 3B2. As to the kind of experiment: Antiproliferative activity against human Hep3B cells assessed as growth inhibition. The class given is functional, cell-based.
Assay [2] addresses T1, Focal adhesion kinase 1 (Homo sapiens, UniProt Q05397). As to the kind of experiment: Inhibition of FAK (unknown origin).
Target sequence in this assay (Q05397 whole entry): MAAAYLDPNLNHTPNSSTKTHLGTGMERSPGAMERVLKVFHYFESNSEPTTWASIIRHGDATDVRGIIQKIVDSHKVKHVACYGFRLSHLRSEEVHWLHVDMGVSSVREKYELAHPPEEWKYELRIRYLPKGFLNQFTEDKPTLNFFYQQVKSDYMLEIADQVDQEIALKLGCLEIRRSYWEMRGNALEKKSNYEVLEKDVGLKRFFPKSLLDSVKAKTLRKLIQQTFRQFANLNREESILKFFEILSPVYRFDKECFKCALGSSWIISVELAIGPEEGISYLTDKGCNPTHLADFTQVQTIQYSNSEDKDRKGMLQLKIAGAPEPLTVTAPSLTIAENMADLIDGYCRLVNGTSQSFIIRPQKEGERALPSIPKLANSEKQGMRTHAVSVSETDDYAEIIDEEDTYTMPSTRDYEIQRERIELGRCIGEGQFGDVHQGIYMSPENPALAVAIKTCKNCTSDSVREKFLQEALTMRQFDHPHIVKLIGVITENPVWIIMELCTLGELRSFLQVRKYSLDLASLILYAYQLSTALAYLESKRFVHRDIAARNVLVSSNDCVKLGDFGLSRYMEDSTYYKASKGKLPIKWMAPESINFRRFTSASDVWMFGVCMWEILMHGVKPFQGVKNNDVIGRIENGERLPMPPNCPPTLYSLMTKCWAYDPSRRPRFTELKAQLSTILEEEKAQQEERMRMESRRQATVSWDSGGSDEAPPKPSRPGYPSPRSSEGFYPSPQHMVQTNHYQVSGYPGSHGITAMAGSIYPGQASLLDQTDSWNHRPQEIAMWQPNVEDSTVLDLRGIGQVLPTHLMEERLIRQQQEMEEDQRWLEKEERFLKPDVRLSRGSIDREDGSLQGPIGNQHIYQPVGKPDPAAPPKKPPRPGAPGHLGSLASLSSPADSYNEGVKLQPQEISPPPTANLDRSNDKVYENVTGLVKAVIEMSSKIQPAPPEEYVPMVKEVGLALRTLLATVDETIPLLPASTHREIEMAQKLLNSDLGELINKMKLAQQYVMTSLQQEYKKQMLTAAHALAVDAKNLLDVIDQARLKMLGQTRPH
The target of assay [3] is T1, Focal adhesion kinase 1. As to the kind of experiment: Inhibition of human FAK phosphorylation in human HepG2 cells at 4 uM by Western blot analysis. The class given is cell-based. A digest of the protocol:
(§1)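 HepG2 cells treated, with DMSO as negative control (4 μM stated for p-FAK). Western blot for phospho-FAK, -PI3K, -Akt, -JNK and -STAT3 with GAPDH as loading control. Each phospho band is quantified by densitometry relative to its total protein. Means ± SEM of three experiments, with significance vs DMSO.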
Target sequence in this assay (Q05397 2-1052 limits assumed): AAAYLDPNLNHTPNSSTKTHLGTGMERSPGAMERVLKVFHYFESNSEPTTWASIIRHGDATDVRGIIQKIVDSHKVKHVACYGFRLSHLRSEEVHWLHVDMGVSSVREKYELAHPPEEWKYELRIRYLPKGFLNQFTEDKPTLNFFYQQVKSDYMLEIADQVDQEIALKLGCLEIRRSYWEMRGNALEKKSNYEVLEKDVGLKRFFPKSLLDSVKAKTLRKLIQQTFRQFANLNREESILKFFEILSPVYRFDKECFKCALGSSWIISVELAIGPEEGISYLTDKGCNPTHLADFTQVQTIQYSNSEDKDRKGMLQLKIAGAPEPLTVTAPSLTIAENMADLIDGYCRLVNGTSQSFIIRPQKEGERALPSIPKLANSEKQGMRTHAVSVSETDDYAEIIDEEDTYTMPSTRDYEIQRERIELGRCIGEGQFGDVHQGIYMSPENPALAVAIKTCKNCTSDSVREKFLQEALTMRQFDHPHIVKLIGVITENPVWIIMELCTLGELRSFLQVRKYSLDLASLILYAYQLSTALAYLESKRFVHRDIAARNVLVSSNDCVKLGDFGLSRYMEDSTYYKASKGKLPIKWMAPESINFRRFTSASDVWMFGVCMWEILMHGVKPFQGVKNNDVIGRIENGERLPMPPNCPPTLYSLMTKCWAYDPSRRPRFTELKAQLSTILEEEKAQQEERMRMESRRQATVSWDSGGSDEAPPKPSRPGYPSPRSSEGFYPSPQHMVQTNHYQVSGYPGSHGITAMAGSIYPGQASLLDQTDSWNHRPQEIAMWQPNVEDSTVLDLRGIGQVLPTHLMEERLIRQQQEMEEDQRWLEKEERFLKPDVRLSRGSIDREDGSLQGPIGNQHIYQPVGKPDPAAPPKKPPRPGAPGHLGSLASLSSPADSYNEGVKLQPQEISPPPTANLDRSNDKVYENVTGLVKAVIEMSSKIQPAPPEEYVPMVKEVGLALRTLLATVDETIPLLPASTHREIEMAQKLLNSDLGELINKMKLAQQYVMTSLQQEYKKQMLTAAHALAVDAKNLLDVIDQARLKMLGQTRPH
In general terms: Immunoblotting shows a protein as a band on a membrane.

Assay [4] relates to HepG2. Kind of assay: Inhibition of PI3K in human HepG2 cells assessed as reduction in PI3K phosphorylation by Westernblot analysis. The class given is cell-based. Put shortly:
as §1

Assay [5] addresses RAC-alpha serine/threonine-protein kinase (Homo sapiens) (UniProt P31749). As to the kind of experiment: Inhibition of Akt in human HepG2 cells assessed as reduction in Akt phosphorylation by Westernblot analysis. The class given is cell-based. A digest of the protocol:
as §1

Assay [6] deals with c-Jun N-terminal kinase, JNK (Homo sapiens) (UniProt P45983+P53779+P45984). As to the kind of experiment: Inhibition of JNK in human HepG2 cells assessed as reduction in JNK phosphorylation by Westernblot analysis. The class given is cell-based. A digest of the protocol:
as §1

Assay [7] has as its target Signal transducer and activator of transcription 3 (Homo sapiens) (UniProt P40763). As to the kind of experiment: Inhibition of STAT3 in human HepG2 cells assessed as reduction in STAT3 phosphorylation by Westernblot analysis. The class given is cell-based. Put shortly: as §1
The subject of assay [8] is HepG2. As to the kind of experiment: Induction of cell cycle arrest in human HepG2 assessed as accumulation of cells at S phase at 3.78 uM incubated for 24 hrs by Flow cytometric analysis. The format is functional.
The subject of assay [9] is HepG2. As to the kind of experiment: Induction of apoptosis in human HepG2 cells assessed as early apoptotic cells after 24 hrs by Annexin V/propidium iodide staining based assay (reference value: 0.33%). The format is functional.
Assay [10] deals with HepG2. As to the kind of experiment: Induction of apoptosis in human HepG2 cells assessed as late apoptotic cells after 24 hrs by Annexin V/propidium iodide staining based assay (reference value: 0.09%). The class given is functional.
Assay [11] concerns HepG2. As to the kind of experiment: Induction of apoptosis in human HepG2 cells assessed as necrotic cells after 24 hrs by Annexin V/propidium iodide staining based assay (reference value: 0.79%). The format is functional.
Assay [12] relates to HepG2. As to the kind of experiment: Induction of cell cycle arrest in human HepG2 assessed as accumulation of cells at sub G1 phase at 3.78 uM incubated for 24 hrs by Flow cytometric analysis.

Sequence of RAC-alpha serine/threonine-protein kinase (Homo sapiens) (P31749 whole entry): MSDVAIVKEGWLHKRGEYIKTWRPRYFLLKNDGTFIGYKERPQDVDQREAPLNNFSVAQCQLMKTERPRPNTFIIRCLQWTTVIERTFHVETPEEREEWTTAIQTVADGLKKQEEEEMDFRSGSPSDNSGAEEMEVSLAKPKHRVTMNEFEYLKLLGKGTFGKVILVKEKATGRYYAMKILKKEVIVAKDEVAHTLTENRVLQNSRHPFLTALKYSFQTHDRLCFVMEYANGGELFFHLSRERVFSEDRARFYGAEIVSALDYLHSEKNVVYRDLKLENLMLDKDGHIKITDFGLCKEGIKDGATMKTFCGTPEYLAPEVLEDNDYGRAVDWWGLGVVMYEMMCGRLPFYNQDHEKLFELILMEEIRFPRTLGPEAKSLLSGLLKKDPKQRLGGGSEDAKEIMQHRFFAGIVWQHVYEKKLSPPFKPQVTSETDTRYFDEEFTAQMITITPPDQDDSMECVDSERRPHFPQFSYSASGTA
Sequence of Signal transducer and activator of transcription 3 (Homo sapiens) (P40763 whole entry): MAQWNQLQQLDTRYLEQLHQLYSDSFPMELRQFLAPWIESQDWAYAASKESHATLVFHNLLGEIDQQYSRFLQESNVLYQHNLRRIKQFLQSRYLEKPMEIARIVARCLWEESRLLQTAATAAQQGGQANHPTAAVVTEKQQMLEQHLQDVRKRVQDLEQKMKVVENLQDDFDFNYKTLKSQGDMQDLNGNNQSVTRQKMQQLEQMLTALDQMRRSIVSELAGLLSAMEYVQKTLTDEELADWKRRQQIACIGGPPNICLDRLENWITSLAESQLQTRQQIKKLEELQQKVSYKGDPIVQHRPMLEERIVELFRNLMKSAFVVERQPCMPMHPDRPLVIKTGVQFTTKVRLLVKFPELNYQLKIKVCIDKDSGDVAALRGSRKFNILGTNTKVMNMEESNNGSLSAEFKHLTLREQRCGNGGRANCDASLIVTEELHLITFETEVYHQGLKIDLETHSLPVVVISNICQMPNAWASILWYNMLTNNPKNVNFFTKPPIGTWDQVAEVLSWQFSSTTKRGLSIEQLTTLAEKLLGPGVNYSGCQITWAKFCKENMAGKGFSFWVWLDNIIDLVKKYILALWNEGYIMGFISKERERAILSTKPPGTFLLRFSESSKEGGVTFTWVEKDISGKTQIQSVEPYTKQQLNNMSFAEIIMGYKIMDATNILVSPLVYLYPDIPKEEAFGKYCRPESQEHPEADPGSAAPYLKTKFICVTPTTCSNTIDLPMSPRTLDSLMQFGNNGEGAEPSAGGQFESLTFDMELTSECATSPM

By IC50 is commonly meant the point on the concentration scale where inhibition reaches its midpoint. For `COc1cccc2c1C(=O)c1c(O)c3c(c(O)c1C2=O)C[C@@](O)(C(=O)CO)C[C@@H]3O[C@H]1C[C@H](N)[C@H](O)[C@H](C)O1` [DOXORUBICIN], the IC50 in the assay with HepG2 [1] stood at 1.99 µM; in the assay on Hep 3B2, 7.21 µM.
As to `O=C(CSc1nnc(-c2ccncc2)n1-c1ccccc1)Nc1ccc(C(=O)O)cc1`, the values for the IC50 on Focal adhesion kinase 1 [2], with HepG2 [1] and in the assay with Hep 3B2 were 0.0181 µM, 3.78 µM and 4.83 µM, respectively. Further, the inhibition result (on Focal adhesion kinase 1 [3]; in the assay on HepG2 [4]; in assay [5]; in assay [6]; in assay [7]) was “Active” throughout. For the same molecule, the Activity is on record as 54.11% with HepG2 [8]; 5.31% in the assay with HepG2 [9]; 23.71% in the assay on HepG2 [10]; 12.59% in the assay on HepG2 [11]; 41.61% with HepG2 [12].
For the molecule `C=CCn1c(SCC(=O)Nc2ccc(C(=O)O)cc2)nnc1-c1ccncc1`, the values for the IC50 against Focal adhesion kinase 1 [2], in the assay with HepG2 [1] and with Hep 3B2 were 0.0364 µM, 4.72 µM and 2.88 µM, respectively. For the same molecule, the inhibition entry (on Focal adhesion kinase 1 [3]; in the assay on HepG2 [4]; in assay [5]; in assay [6]; in assay [7]) was “Active” in each case.
On to `CCn1c(SCC(=O)Nc2ccc(C(=O)O)cc2)nnc1-c1ccncc1`, for which the IC50 with HepG2 [1] is 41 µM; in the assay on Hep 3B2, 17.9 µM.
For `Cn1c(SCC(=O)Nc2ccc(C(=O)O)cc2)nnc1-c1ccncc1`, in that order: 8.83 µM and 3.87 µM.

(Values after ChEMBL document CHEMBL4819057, “Discovery of antiproliferative and anti-FAK inhibitory activity of 1,2,4-triazole derivatives containing acetamido carboxylic acid skeleton” (Bioorg Med Chem Lett, 2021).)
